# Source: article PMC3141282 (Hypertension, 2011)
# Experiments:
# [1] = test system: HEK 293T cells transfected with the empty vector; test: [125I]Ang-; format: binding, Human
# rat renal cortex = settings: cited from earlier work
# megalin = settings: scavenger receptor megalin; cited from earlier work
# [2] = test system: rabbit aortic smooth muscle cells; settings: cited from earlier work
# [3] = test system: endothelial progenitor cells; settings: cells from sham or infarcted rodents; cited from earlier work
# [4] = test system: HEK 293T cells transfected with the empty vector (mock); test: [3H]arachidonic acid; format: cell-based, Human; settings: Ang-(1-7) during 15 min, 37 °C
# In short: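 They were washed with DMEM containing 2% BSA, then exposed to test peptide at 37 °C for the stated times. Supernatant radioactivity was counted, and total cellular radioactivity came from cells solubilized in 1 mol/L NaOH. Fractional release (% of total) was expressed as percent of unstimulated control (100%), mean ± SEM.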
substance,measurement,setting,value
Angiotensin-(1-7) [Ang-(1-7)],Ang-(1-7) binding,"[1]; 0.5 nmol/L [125I]Ang-(1-7), 4°C, 60 min",undetectable
same,total binding,"[1]; 0.5 nmol/L [125I]Ang-(1-7), 4°C, 60 min, mean ± SEM",480±68 cpm
same,nonspecific binding,"[1]; in the presence of 10 μmol/L unlabeled Ang-(1-7), mean ± SEM",395±87 cpm
same,"Ang-(1-7) response, phosphatidylcholine biosynthesis",rat renal cortex,decrease in Ang-(1-7) response
same,binding and internalization by megalin,megalin,binds and internalizes Ang-(1-7)
same,Ang-(1-7) response in releasing AA from tissue lipids and stimulating 6-keto-prostaglandin F1α production,[2],decrease in Ang-(1-7) response
same,"Ang-(1-7)-induced proliferation of endothelial progenitor cells, responsiveness",[3],attenuation in responsiveness
same,"[3H]AA release, mock cells",[4],no changes in [^3H]AA release
